Results reported in ChEMBL document CHEMBL4049453, “Discovery of Mixed Pharmacology Melanocortin-3 Agonists and Melanocortin-4 Receptor Tetrapeptide Antagonist Compounds (TACOs) Based on the Sequence Ac-Xaa1-Arg-(pI)DPhe-Xaa4-NH2” (J Med Chem, 2017).
Each block holds one molecule with its values, some of them ahead of it. Active and inactive are the calls of the source. The rule behind the calls is not given here. Non-standard residues stand in square brackets, D forms with d. Residues, ends and D or L forms follow the SMILES beside them. Bip = N[C@@H](Cc1ccc(-c2ccccc2)cc1)C(=O)O; dPhe(4-I) = N[C@H](Cc1ccc(I)cc1)C(=O)O; 2Nal = N[C@@H](Cc1ccc2ccccc2c1)C(=O)O; d2Nal = N[C@H](Cc1ccc2ccccc2c1)C(=O)O; Bta = N[C@@H](Cc1csc2ccccc12)C(=O)O

Tests used:
Melanocortin receptor 4 [1] = biological target: T1, Melanocortin receptor 4 (Mus musculus, UniProt P56450); assay: Agonist activity at mouse MC4R expressed in HEK293 cells assessed as induction of cAMP accumulation after 2 hrs by alpha screen assay; type: cell-based
T1 sequence (P56450 whole entry): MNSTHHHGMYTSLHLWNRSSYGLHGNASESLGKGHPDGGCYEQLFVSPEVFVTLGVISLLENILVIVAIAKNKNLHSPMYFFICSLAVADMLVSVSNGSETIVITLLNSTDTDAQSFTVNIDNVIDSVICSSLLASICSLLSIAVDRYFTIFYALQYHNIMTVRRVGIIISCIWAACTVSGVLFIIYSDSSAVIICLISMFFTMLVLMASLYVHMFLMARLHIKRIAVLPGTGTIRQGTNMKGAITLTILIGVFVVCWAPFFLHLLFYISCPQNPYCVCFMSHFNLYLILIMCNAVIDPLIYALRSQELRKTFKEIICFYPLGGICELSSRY

Melanocortin receptor 4 [2] = biological target: T1, Melanocortin receptor 4; assay: Agonist activity at mouse MC4R expressed in HEK293 cells assessed as induction of cAMP accumulation up to 100 uM after 2 hrs by alpha screen assay relative to NDP-MSH; type: cell-based; conditions: read-out: Activity
[3] = biological target: Melanocyte-stimulating hormone receptor (Mus musculus) (UniProt Q01727); assay: Agonist activity at mouse MC1R expressed in HEK293 cells assessed as induction of cAMP accumulation at 100 uM after 2 hrs by alpha screen assay relative to NDP-MSH; type: functional, cell-based
Chain of Melanocyte-stimulating hormone receptor (Mus musculus) (Q01727 whole entry, looked up): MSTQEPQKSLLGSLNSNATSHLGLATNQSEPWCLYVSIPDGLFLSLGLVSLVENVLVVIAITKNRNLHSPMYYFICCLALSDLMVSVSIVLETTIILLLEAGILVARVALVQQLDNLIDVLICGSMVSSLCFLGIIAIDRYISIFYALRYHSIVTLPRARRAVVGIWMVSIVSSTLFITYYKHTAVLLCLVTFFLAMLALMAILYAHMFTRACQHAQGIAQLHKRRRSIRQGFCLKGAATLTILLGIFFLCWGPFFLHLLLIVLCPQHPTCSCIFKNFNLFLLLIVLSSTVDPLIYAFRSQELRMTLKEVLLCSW
Summary of the method: (§1)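 HEK293 stably expressing mouse MC1R/MC3R/MC4R/MC5R (pCDNA3). Cells in stimulation buffer (HBSS, 0.5 mM IBMX, 5 mM HEPES, 0.1% BSA, pH 7.4) at 1000 cells/μL with anti-cAMP acceptor beads. Ligand given 10−4 to 10−10 M (or 10−6 to 10−12 M) for 2 h at RT in the dark, then donor beads/biotin-cAMP lysis mix for 2 h. AlphaScreen cAMP read-out, normalized to 10−6 M NDP-MSH as 100%.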

[4] = biological target: Melanocortin receptor 3 (Mus musculus) (UniProt P33033); assay: Antagonist activity at mouse MC3R expressed in HEK293 cells assessed as inhibition of NDP-MSH induced-cAMP accumulation up to 10 uM after 2 hrs by alpha screen assay; type: functional, cell-based
Chain of Melanocortin receptor 3 (Mus musculus) (P33033 whole entry): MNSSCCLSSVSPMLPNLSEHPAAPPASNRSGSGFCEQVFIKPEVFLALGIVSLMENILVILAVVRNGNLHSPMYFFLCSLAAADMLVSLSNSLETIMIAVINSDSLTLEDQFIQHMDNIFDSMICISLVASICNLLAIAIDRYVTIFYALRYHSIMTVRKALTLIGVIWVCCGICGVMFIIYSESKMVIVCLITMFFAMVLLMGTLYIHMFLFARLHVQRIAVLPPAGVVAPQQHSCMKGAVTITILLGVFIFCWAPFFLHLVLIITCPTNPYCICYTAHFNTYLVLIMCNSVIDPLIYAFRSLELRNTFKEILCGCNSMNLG
Summary of the method: (§2)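 mouse MC3R or MC4R in stably transfected HEK293 cells, AlphaScreen cAMP assay (IBMX stimulation buffer, 2 h RT incubation, then 2 h with donor-bead lysis mix). […] Run in triplicate.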

[5] = biological target: Melanocortin receptor 3 (Mus musculus) (UniProt P33033); assay: Agonist activity at mouse MC3R expressed in HEK293 cells assessed as induction of cAMP accumulation at 100 uM after 2 hrs by alpha screen assay relative to NDP-MSH; type: functional, cell-based; summary of the method: as §1
[6] = biological target: Melanocortin receptor 5 (Mus musculus) (UniProt P41149); assay: Agonist activity at mouse MC5R expressed in HEK293 cells assessed as induction of cAMP accumulation at 100 uM after 2 hrs by alpha screen assay relative to NDP-MSH; type: functional, cell-based; summary of the method: as §1
Chain of Melanocortin receptor 5 (Mus musculus) (P41149 whole entry): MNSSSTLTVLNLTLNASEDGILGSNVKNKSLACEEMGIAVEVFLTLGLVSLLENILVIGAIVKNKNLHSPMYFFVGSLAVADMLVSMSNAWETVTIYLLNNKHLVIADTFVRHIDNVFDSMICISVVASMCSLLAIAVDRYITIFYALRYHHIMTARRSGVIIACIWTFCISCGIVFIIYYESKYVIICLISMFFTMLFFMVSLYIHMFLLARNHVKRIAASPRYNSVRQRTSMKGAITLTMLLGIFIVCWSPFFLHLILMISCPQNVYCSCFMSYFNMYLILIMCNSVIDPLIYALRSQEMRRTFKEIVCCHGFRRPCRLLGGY

Melanocortin receptor 4 [7] = biological target: T1, Melanocortin receptor 4; assay: Agonist activity at mouse MC4R expressed in HEK293 cells assessed as induction of cAMP accumulation at 100 uM after 2 hrs by alpha screen assay relative to NDP-MSH; type: cell-based; summary of the method: as §1
[8] = biological target: Melanocortin receptor 4 (Mus musculus) (UniProt P56450); assay: Antagonist activity at mouse MC4R expressed in HEK293 cells assessed as inhibition of NDP-MSH induced-cAMP accumulation up to 10 uM after 2 hrs by alpha screen assay; type: functional, cell-based; summary of the method: as §2
Chain of Melanocortin receptor 4 (Mus musculus) (P56450 whole entry): as the sequence (P56450 whole entry) above

Melanocortin receptor 4 [9] = biological target: T2, Melanocortin receptor 4 (Homo sapiens, UniProt P32245); assay: Antagonist activity at human MC4R expressed in CHO cells assessed as inhibition of aplha MSH-induced cAMP activation after 45 mins; type: functional, cell-based
T2 sequence (P32245 whole entry): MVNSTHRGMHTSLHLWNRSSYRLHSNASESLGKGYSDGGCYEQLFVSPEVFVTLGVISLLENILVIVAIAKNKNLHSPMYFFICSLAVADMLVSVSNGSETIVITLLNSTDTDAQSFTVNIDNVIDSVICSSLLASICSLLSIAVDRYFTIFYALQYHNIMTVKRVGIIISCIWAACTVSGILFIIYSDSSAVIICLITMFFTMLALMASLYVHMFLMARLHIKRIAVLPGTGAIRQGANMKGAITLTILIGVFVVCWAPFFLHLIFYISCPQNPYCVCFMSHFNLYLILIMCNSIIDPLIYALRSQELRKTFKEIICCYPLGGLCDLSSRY

Melanocortin receptor 4 [10] = biological target: T2, Melanocortin receptor 4; assay: Agonist activity at human MC4R expressed in CHO cells assessed as induction of cAMP activation after 45 mins relative to alpha MSH; type: cell-based; conditions: 0.75 h
[11] = biological target: Melanocortin receptor 3 (Homo sapiens) (UniProt P41968); assay: Binding affinity to human MC3R expressed in CHO cells assessed by radioligand displacement
Chain of Melanocortin receptor 3 (Homo sapiens) (P41968 whole entry): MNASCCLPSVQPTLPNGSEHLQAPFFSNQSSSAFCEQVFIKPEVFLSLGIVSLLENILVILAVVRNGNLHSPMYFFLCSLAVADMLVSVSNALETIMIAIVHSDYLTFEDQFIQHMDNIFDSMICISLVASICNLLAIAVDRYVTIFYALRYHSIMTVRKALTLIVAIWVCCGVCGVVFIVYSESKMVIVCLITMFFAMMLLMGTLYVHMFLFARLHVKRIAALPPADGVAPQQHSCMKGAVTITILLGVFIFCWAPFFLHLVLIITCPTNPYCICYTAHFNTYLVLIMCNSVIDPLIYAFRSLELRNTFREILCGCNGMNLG

Melanocortin receptor 4 [12] = biological target: T2, Melanocortin receptor 4; assay: Agonist activity at human MC4R expressed in CHO cells assessed as induction of cAMP activation after 45 mins; type: cell-based; conditions: 0.75 h
[13] = biological target: Melanocortin receptor 5 (Mus musculus) (UniProt P41149); assay: Agonist activity at mouse MC5R expressed in HEK293 cells assessed as induction of cAMP accumulation up to 100 uM after 2 hrs by alpha screen assay relative to NDP-MSH; type: functional, cell-based; summary of the method: as §1
[14] = biological target: Melanocortin receptor 3 (Mus musculus) (UniProt P33033); assay: Agonist activity at mouse MC3R expressed in HEK293 cells assessed as induction of cAMP accumulation up to 100 uM after 2 hrs by alpha screen assay relative to NDP-MSH; type: functional, cell-based; summary of the method: as §1
[15] = biological target: Melanocyte-stimulating hormone receptor (Mus musculus) (UniProt Q01727); assay: Agonist activity at mouse MC1R expressed in HEK293 cells assessed as induction of cAMP accumulation up to 100 uM after 2 hrs by alpha screen assay relative to NDP-MSH; type: functional, cell-based; summary of the method: as §1

SMILES: N=C(N)NCCC[C@H](NC(=O)[C@@H](Cc1ccc(I)cc1)NC(=O)[C@@H]1Cc2ccccc2CN1)C(=O)N[C@@H](Cc1c[nH]c2ccccc12)C(N)=O
Ki (Melanocortin receptor 4 [9]): 0.79 nM
Kb (Melanocortin receptor 4 [9]; read-out: pA2 (converted)): 0.794 nM
Emax (Melanocortin receptor 4 [10]): > 35%
IC50 [11]: 75 nM
Activity (Melanocortin receptor 4 [12]): 0.3 nM

SMILES: CC(=O)N[C@@H](Cc1ccc2ccccc2c1)C(=O)N[C@@H](CCCNC(=N)N)C(=O)N[C@H](Cc1ccc(I)cc1)C(=O)N[C@@H](Cc1ccc2ccccc2c1)C(N)=O (Ac-[2Nal]R[dPhe(4-I)][2Nal]-NH2)
inhibition [4]: inactive
Activity [5]: 39%
Emax (Melanocortin receptor 4 [2]): < 20%
inhibition [8]: inactive

SMILES: CC(=O)N[C@@H](Cc1ccc(-c2ccccc2)cc1)C(=O)N[C@@H](CCCNC(=N)N)C(=O)N[C@H](Cc1ccc(I)cc1)C(=O)N[C@@H](Cc1ccc(-c2ccccc2)cc1)C(N)=O (Ac-[Bip]R[dPhe(4-I)][Bip]-NH2)
Activity [13]: < 20%
inhibition [4]: inactive
Activity [14]: < 20%
Activity [15]: < 20%
inhibition [8]: inactive

Continued, values first:

EC50 (Melanocortin receptor 4 [1]): > 100000 nM
Emax (Melanocortin receptor 4 [2]): < 20%
SMILES: CC(=O)N[C@@H](CCCNC(=N)N)C(=O)N[C@@H](CCCNC(=N)N)C(=O)N[C@H](Cc1ccc(I)cc1)C(=O)N[C@H](Cc1ccc2ccccc2c1)C(N)=O

Activity [3]: 36%
inhibition [4]: inactive
Activity [5]: 34%
Activity [6]: 41%
Activity (Melanocortin receptor 4 [7]): 38%
inhibition [8]: inactive
SMILES: CC(=O)N[C@@H](Cc1csc2ccccc12)C(=O)N[C@@H](CCCNC(=N)N)C(=O)N[C@H](Cc1ccc(I)cc1)C(=O)N[C@H](Cc1ccc2ccccc2c1)C(N)=O

Activity [13]: < 20%
SMILES: CC(=O)N[C@H](Cc1ccc2ccccc2c1)C(=O)N[C@@H](CCCNC(=N)N)C(=O)N[C@H](Cc1ccc(I)cc1)C(=O)N[C@@H](Cc1csc2ccccc12)C(N)=O (Ac-[d2Nal]R[dPhe(4-I)][Bta]-NH2)

Activity [13]: < 20%
Activity [14]: < 20%
Emax (Melanocortin receptor 4 [2]): < 20%
SMILES: CC(=O)N[C@H](Cc1ccc2ccccc2c1)C(=O)N[C@@H](CCCNC(=N)N)C(=O)N[C@H](Cc1ccc(I)cc1)C(=O)NC(Cc1ccccc1)C(N)=O (stereo in doubt)
